Activity calls are given as the source filed them. No cut-off for these calls is given here.
Assays:
Oryctolagus cuniculus [1] = assay: Cardioprotective effect in New Zealand white rabbit assessed as reduction of infract size at 1.3 mg/kg, iv administered before 30 mins of ischemia and 3 hrs of reperfusion relative to control; type: functional; design: scale not given: the % may be the effect or the level left
In short: (§1)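 Anesthetized (pentobarbital 30 mg/kg iv), ventilated male rabbits; regional myocardial ischemia 30 min, reperfusion 3 h. Total 1.3 mg/kg split into two iv boluses in 0.2 ml DMSO + 0.8 ml saline, 40 min and 1 min before ischemia; controls got vehicle. Microspheres delineated risk zone; 3 mm slices stained with 1% TTC, 20 min, 37 C; infarct/risk volume ratio (%). n = 5-10 per group.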

Oryctolagus cuniculus [2] = assay: Decrease in MDA level in New Zealand white rabbit at 1.3 mg/kg, iv after 20 mins of reperfusion relative to control; type: functional, organism-based; design: dose 1.3 mg/kg
In short: (§2)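 Rabbit plasma sampled at baseline, 20 min ischemia, and 1 and 20 min reperfusion after 1.3 mg/kg iv (two boluses). MDA by N-methyl-2-phenyl-indole colorimetric kit: 0.2 ml plasma plus reagent and HCl, 45 C for 60 min, centrifuged, A586; MDA standard curve (2-20 lmol/ml); triplicate; mean ± SEM.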

Oryctolagus cuniculus [3] = assay: Cardioprotective effect in New Zealand white rabbit assessed as reduction of infract size at 1.3 mg/kg, iv administered before 30 of mins ischemia and 3 hrs of reperfusion in presence of adenosine receptor blocker 8-(p-sulfonyl) theophylline relative to control; type: functional; design: scale not given: the % may be the effect or the level left; in short: as §1
Oryctolagus cuniculus [4] = assay: Cardioprotective effect in New Zealand white rabbit assessed as reduction of infract size at 1.3 mg/kg, iv administered before 30 mins of ischemia and 3 hrs of reperfusion in presence of mitoKATP blocker 5-hydroxydecanoic acid relative to control; type: functional; design: scale not given: the % may be the effect or the level left; in short: as §1
Oryctolagus cuniculus [5] = assay: Increase in circulating cGMP level in New Zealand white rabbit at 1.3 mg/kg, iv after 20 mins of ischemia by enzyme immunoassay relative to control; type: functional, organism-based; design: dose 1.3 mg/kg
In short: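 Plasma from rabbits dosed 1.3 mg/kg iv (40 and 1 min pre-ischemia) drawn at 20 min of sustained ischemia. cGMP by competitive enzyme immunoassay: alkaline phosphatase-cGMP conjugate plus polyclonal antibody, 2 h at 25 C shaking, p-nitrophenyl phosphate 1 h, read 450 nm corrected at 550 nm; concentration from standard curve.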

Oryctolagus cuniculus [6] = assay: Increase in MDA level in New Zealand white rabbit at 1.3 mg/kg, iv after 20 mins of ischemia relative to control; type: functional, organism-based; design: dose 1.3 mg/kg; in short: as §2

| SMILES | Activity (Oryctolagus cuniculus [1]) [%] | Activity (Oryctolagus cuniculus [2]) | Activity (Oryctolagus cuniculus [3]) [%] | Activity (Oryctolagus cuniculus [4]) [%] | Activity (Oryctolagus cuniculus [5]) | Activity (Oryctolagus cuniculus [6]) |
| --- | --- | --- | --- | --- | --- | --- |
| O=[N+]([O-])OCCCCCCn1cnc2c(N3CCCCC3)ncnc21 | 19.8 | Active | 28.03 | 21.9 | – | – |
| O=C(NCCO[N+](=O)[O-])c1ccc2ccccc2n1 | 22.4 | Active | – | – | Active | Active |
| O=[N+]([O-])OCCCCCCCCCCCn1cnc2c(N3CCCCC3)ncnc21 | – | Active | – | – | Active | – |
| O=C(NCCO[N+](=O)[O-])c1cc2ccccc2[nH]1 | 20.5 | Active | – | 40.12 | Active | Active |

Source: ChEMBL document CHEMBL1144733, “Design and synthesis of nitrate esters of aromatic heterocyclic compounds as pharmacological preconditioning agents” (2008)
